Compound activity from PubChem.
Shown are actives, neighbours in structure and some others; about 2.4% of the full set was active somewhere.
SUMO1-SIM PPI: alters human SUMO1 binding to SIM partners; P63165; SUMO1 binding to a labelled peptide, TR-FRET, 1 h; inhibition, % at 20 µM; 0.33% of 360,000 active; AID 602429; in the data active means inhibition above about 37%
Target sequence (P63165 whole entry, looked up): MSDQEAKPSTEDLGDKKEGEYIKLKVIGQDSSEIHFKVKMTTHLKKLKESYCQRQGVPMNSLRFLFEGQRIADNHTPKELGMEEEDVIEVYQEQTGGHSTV
NadD block: blocks S. aureus nicotinate mononucleotide adenylyltransferase; purified NadD enzyme, colorimetric absorbance read-out; inhibition, % at 20 µM; 0.78% of 360,000 active; AID 602399; in the data active means inhibition above about 26%
STEP block: blocks human striatal-enriched tyrosine phosphatase. P54829. recombinant STEP, OMFP fluorogenic substrate, fluorescence. inhibition, % at 20 µM. 0.25% of 360,000 active. AID 588621;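 active means inhibition at 20 µM, scaled per plate between control wells, above about 37%, limit read from the data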;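 further: 0% = DMSO with enzyme and substrate and 100% = substrate only without enzyme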
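Material: STEP (striatal-enriched tyrosine phosphatase) enzyme, cell-free; Compound dosing: 20 µM single dose in 1% DMSO; Technique: fluorescence read at 480 nm ex / 540 nm em; Times: reaction 20 min, ambient temperature; Medium: 50 mM Bis-Tris pH 6.0 with 2.5 mM DTT and 0.005% Tween 20; Also added: OMFP at 25 µM.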
DNMT1 inh: inhibitors of human DNMT1; P26358; DNMT1 molecular beacon, Hinp1I cleavage, fluorescence; inhibition (reported as % activation of signal), % at 10 µM; 0.83% of 360,000 active; AID 588458; in the data active means inhibition above about 50%
LMPTP inh: blocks human LMPTP phosphatase | P24666 | inhibition, % at 20 µM | AID 651560 | 0.22% of 360,000 active | recombinant LMPTP-A, OMFP fluorogenic substrate, fluorescence intensity;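 active means compounds that cut the enzyme signal by at least half of the control window in the single-dose screen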;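 further: plate controls were DMSO wells with enzyme plus substrate for no effect and substrate without enzyme for full effect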
Target sequence (P24666 whole entry, looked up): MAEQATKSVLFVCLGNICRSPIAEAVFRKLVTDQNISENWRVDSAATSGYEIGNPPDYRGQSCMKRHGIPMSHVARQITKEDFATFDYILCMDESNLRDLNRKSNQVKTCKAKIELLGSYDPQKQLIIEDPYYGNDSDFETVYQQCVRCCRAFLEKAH
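Test system: LMPTP-A, protein tyrosine phosphatase of low molecular weight; Input: 0.625 nM enzyme; Incubation: 50 min dark incubation at room temperature; Signal: endpoint fluorescence intensity from OMFP dephosphorylation; Read-out basis: % inhibition versus control wells.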
Scp-1 inhibitor: blocks human Scp-1 phosphatase activity; Q9GZU7; Recombinant Scp1, phosphopeptide, malachite green phosphate absorbance; inhibition, % at 20 µM; 0.88% of 340,000 active; AID 493091;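 active means inhibition above about 50% at 20 µM, limit read from the data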;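 further: plate controls were DMSO wells with enzyme for no effect and wells lacking enzyme for full effect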
Target sequence (Q9GZU7 76-261 limits assumed): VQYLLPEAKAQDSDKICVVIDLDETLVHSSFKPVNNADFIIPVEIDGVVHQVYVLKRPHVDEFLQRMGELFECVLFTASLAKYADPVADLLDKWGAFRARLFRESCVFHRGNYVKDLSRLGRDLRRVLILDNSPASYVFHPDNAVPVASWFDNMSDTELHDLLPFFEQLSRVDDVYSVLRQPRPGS
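System: SCP-1 catalytic domain; Reagent: Phospho 17-mer peptide substrate; Doses: one concentration, 20 µM, with 1.0% DMSO; Incubation: 45 min room-temperature reaction, 5 min colour, 30 min stabiliser; Signal: Phosphate-binding colour reagent, absorbance read at 630 nm.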
Scp-1 conf: confirmation of human Scp-1 phosphatase inhibitors | shares compounds with Scp-1 inhibitor | recombinant SCP-1 catalytic domain, phosphate release, malachite green absorbance | inhibition, % at 20 µM | 61% of 2,500 active;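 further: plate controls were DMSO with enzyme for no effect and buffer wells lacking enzyme for full effect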
Scp-1 MG ctr: counter-screen for Scp-1 inhibitors: colorimetric interference; 2,500 tested, under 10 active; apparent inhibition (interference), % at 20 µM; shares compounds with Scp-1 inhibitor; Colorimetric interference counterscreen, malachite green absorbance 630 nm;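 further: compounds added after enzyme reaction finished so only phosphate colour detection is probed; plate controls were DMSO wells with completed Scp-1 reaction for no effect and substrate wells lacking enzyme for full effect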
Scp-1 Tm shift: binds human Scp-1, shifting its melting temperature | Recombinant SCP1, Sypro Orange thermal shift Tm | shares compounds with Scp-1 inhibitor | 25% of 1,500 active | AID 540329 | thermal shift relative to vanadate control, % at 40 µM;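 active means substances whose mean melting-temperature shift, as a percentage of the reference inhibitor's shift, reaches about 5.3%, limit read from the data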;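 further: 0% = Tm of DMSO wells and 100% = Tm with sodium orthovanadate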
* = called active by the depositor; x = no result given.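 How the source made its calls, unless noted: active means inhibition of at least 30% at 20 µM; inactive means the rest.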

SMILES	SUMO1-SIM PPI	NadD block	STEP block	DNMT1 inh	LMPTP inh	Scp-1 inhibitor	Scp-1 conf	Scp-1 MG ctr	Scp-1 Tm shift
CCCS(=O)(=O)NC(=O)C1(C)CCCN(C(=O)c2c(F)cccc2F)C1 (centres undefined)	-1.8	-0.1	-1.3	4.5	-1.1	x	x	x	x
O=C(CCS(=O)(=O)c1ccc(Br)cc1)Nc1ccc(Br)cc1F	17.2	-10.7	4.5	39.0	-0.1	56.1*	53.8*	-22.4	-8.4
CC(NS(=O)(=O)c1ccc(Cl)c(Cl)c1)C(=O)OCC(=O)Nc1ccc2c(c1)OCO2 (centres undefined)	-2.4	-14.3	3.6	-4.6	1.2	-8.9	x	x	x
CC1CCC(NC(=O)Cn2c(=O)oc3cc(S(=O)(=O)N4CCCC4)ccc32)CC1 (centres undefined)	1.8	-0.1	3.2	2.2	5.2	63.1*	44.0*	-20.3	-26.2
CCn1nc([N+](=O)[O-])c2c(-c3nc4ccccc4o3)c(N)n(CCCOC)c2c1=O	18.1	-7.9	9.6	34.8	22.9	84.8*	78.3*	-9.5	1.9
Oc1ccc(C=Nc2ccc(N3CCOCC3)cc2)c(O)c1	-10.3	12.0	11.0	29.9	6.4	52.4*	45.0*	-10.9	2.5
CCc1nc(CNC(=O)C2CCC(=O)N(CCc3ccc(OC)cc3)C2)cs1 (centres undefined)	-4.5	-5.8	-1.7	0.4	-1.6	-1.6	x	x	x
COc1cc2[nH]c(=O)n3nc(-c4ccccc4)nc3c2cc1OC	13.5	0.2	6.5	-0.6	4.2	-5.2	x	x	x
COC(=O)c1ccc(C2/C(=C(\O)c3ccc4c(c3)OCCO4)C(=O)C(=O)N2CCCN2CCOCC2)cc1 (centres undefined)	-0.9	-0.4	1.7	1.4	1.5	-7.5	x	x	x
CCOc1cc(/C=N/N=C2/NC(=O)C(CC(=O)O)S2)ccc1OCc1ccc(Cl)cc1 (centres undefined)	-0.3	21.4	5.5	-0.5	1.1	75.4*	68.8*	-11.2	-13.7
Cc1c(Cl)c(C(F)F)nn1CC(=O)NC1C(=O)N2C(C(=O)O)=C(CSc3nnnn3C)CSC12 (centres undefined)	13.2	4.2	6.6	27.3	0.7	67.8*	56.2*	-18.9	4.7
O=C1CCN(Cc2ccccc2)S(=O)(=O)c2ccccc21	3.8	12.6	0.8	3.3	1.0	67.8*	62.6*	-16.2	-20.7
O=[N+]([O-])c1cccn2cc(-c3ccc(Br)cc3)nc12	-20.6	-3.6	55.6*	14.5	33.9	107.2*	85.8*	-11.2	8.2*
Nc1nonc1-c1nc2ccccc2n1CC(=O)N/N=C/c1ccc(-c2cccc(C(=O)O)c2)o1	22.2	10.7	13.7	27.2	7.1	72.0*	x	x	x
Cn1cc(/C=N/NC(=O)c2cc3cc(Br)ccc3o2)c2ccccc21	-6.6	19.5	4.1	9.3	-1.1	61.9*	-17.5	-15.3	x
Cc1ccc(-n2nnnc2SCC(=O)NNC(=O)c2ccc([N+](=O)[O-])cc2)cc1	-16.2	6.8	15.6	0.6	30.7	50.0*	40.6*	-11.5	0.3
CCOC(=O)C1=C(C)N=c2s/c(=C\c3ccc(OCC(=O)O)cc3)c(=O)n2C1c1ccccc1OC (centres undefined)	-14.6	9.4	1.1	3.1	1.2	15.3	x	x	x
O=C(Cn1nnc2ccccc21)NNC(=S)NC1CCCCC1	4.7	4.1	-0.6	-5.6	-0.6	-1.4	x	x	x
O=C(Nc1cccc(Cl)c1)c1cc(N=Nc2ccc([N+](=O)[O-])cc2Cl)ccc1O	100.2*	50.0*	31.9	-22.0	12.5	70.6*	x	x	x
CCc1ccc(NC(=O)CC2C(=O)NCCN2C(=O)c2ccc(F)cc2)cc1 (centres undefined)	-2.4	-8.2	-4.8	1.7	0.3	9.5	-17.2	-17.2	x
Cc1ccc(OCC(=O)N/N=C\c2ccc(O)c([N+](=O)[O-])c2)c([N+](=O)[O-])c1	-13.0	0.7	0.6	0.6	-5.3	66.6*	41.8*	-4.3	9.8*
COc1ccc2oc(=O)c(C(=O)Nc3cccc(C(C)=O)c3)cc2c1	-12.6	-3.8	0.2	-2.1	1.5	-9.4	x	x	x
O=C(Nc1cccc(C(F)(F)F)c1)c1ccco1	-1.0	5.5	-2.3	-5.4	-0.6	-2.5	x	x	x
COc1ccc(NC(=O)CSc2nc(-c3ccco3)nc3cc(=O)[nH]n23)cc1Cl	5.0	12.5	13.9	6.2	9.1	53.2*	25.3	-19.7	x
Cc1ccc(NC(=O)CSc2nnc(CSc3nc(C)cc(C)n3)n2Cc2ccco2)c(C)c1	-0.3	3.0	2.3	-1.1	-0.7	-2.2	x	x	x
SMILES	SUMO1-SIM PPI	NadD block	STEP block	DNMT1 inh	LMPTP inh	Scp-1 inhibitor	Scp-1 conf	Scp-1 MG ctr	Scp-1 Tm shift
O=C(CSc1nc2[nH]ncc2c(=O)[nH]1)Nc1ccccc1F	3.6	0.4	-3.2	-3.4	-0.5	-2.8	x	x	x
O=C(CSc1nc(O)cc(=O)[nH]1)C1CC1	0.6	4.3	-4.8	1.5	-1.0	52.6*	-11.7	-16.7	x
CCCSc1nnc(NC(=O)CSc2nc3[nH]c(=O)cc(O)c3s2)s1	15.0	5.2	3.7	6.8	2.4	17.4	x	x	x
COc1ccc(NC(=O)c2ccc(Cl)nc2)cc1S(=O)(=O)N1CCOCC1	0.7	2.0	-3.4	6.4	-1.3	-2.2	x	x	x
O=C(COC(=O)c1ccc[n+]([O-])c1)Nc1ccccc1OC(F)F	-2.0	-4.7	-1.8	2.1	-1.2	-5.0	x	x	x
Cn1cnnc1SCC(=O)Nc1ncc([N+](=O)[O-])s1	4.0	8.8	6.6	83.7*	22.1	74.7*	x	x	x
CCNc1ccc(S(=O)(=O)N(C)C)cc1[N+](=O)[O-]	-14.8	20.5	-1.3	4.0	0.4	58.7*	x	x	x
COc1cc2oc(=O)cc(-c3ccc(-c4ccc(C(F)(F)F)cc4)cc3)c2c(OC)c1OC	-4.5	-3.6	1.9	2.0	3.9	-4.0	x	x	x
COc1ccc(N2CCN(C(=S)Nc3ccc(OC)cc3OC)CC2)cc1	11.3	0.9	4.6	4.3	0.8	-1.9	x	x	x
Cc1ccc(NC(=O)N(CCCN2CCOCC2)Cc2cc3cc4c(cc3[nH]c2=O)OCO4)cc1	-4.3	0.4	-1.2	-3.6	0.8	15.5	x	x	x
CC(C)C[C@H]1CN([C@@H](CC(C)C)CN2CCCC2CN2C(=S)NC[C@@H]2Cc2ccc(O)cc2)C(=S)N1CC1CCCCC1 (some centres undefined)	7.2	28.5	4.7	-5.4	2.7	21.3	x	x	x
COc1ccc(/C=C2/SC(=S)N(c3ccc(S(=O)(=O)Nc4nccs4)cc3)C2=O)cc1	8.6	56.0*	2.1	-3.2	2.0	-18.1	x	x	x
O=[N+]([O-])c1cc(S(=O)(=O)Nc2ccccc2)ccc1NCc1ccccc1	-17.3	0.5	-4.2	-2.5	2.6	-4.9	x	x	x
